Legend:
Assay type in all cases: functional
Hs-578T = assay: Cytotoxicity against human Hs578T cells after 48 hrs by SRB assay
Method in brief: (§1)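 NCI 60-cell-line screen. Cells preincubated 24 h at 37 °C, 5% CO2; time-zero plates TCA-fixed. Compounds dissolved in DMSO and tested at five concentrations (100, 10, 1.0, 0.1, 0.01 µM) for 48 h continuous exposure. Adherent cells fixed with cold TCA (10% final), then SRB stained; absorbance at 515 nm. GI50, TGI and LC50 calculated from growth relative to time-zero and untreated controls.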

CCRF-CEM = assay: Cytotoxicity against human CCRF-CEM cells after 48 hrs by SRB assay; method in brief: as §1
OVCAR-4 = assay: Cytotoxicity against human OVCAR4 cells after 48 hrs by SRB assay; settings: OVCAR-4, 48 h; method in brief: as §1
Plasmodium falciparum = assay: Antimalarial activity against Plasmodium falciparum NF54 infected in human serum at 20 ug/ml after 48 hrs by fluorometric method
Method in brief: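 Asynchronous P. falciparum NF54 at 1.5–2% parasitemia, 5% hematocrit in RPMI with 10% human serum, exposed 48 h at 37 °C under 90% N2/5% CO2/5% O2 at the stated concentration; parasite DNA stained with ethidium bromide after proteinase K lysis; viability % = (Flu treated − medium)/(Flu untreated − medium) ×100; triplicate.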

DU-145 = assay: Cytotoxicity against human DU145 cells after 48 hrs by SRB assay; settings: DU-145, 48 h; method in brief: as §1
SF-295 = assay: Cytotoxicity against human SF295 cells after 48 hrs by SRB assay; settings: SF-295, 48 h; method in brief: as §1
A498 = assay: Cytotoxicity against human A498 cells after 48 hrs by SRB assay; settings: A498, 48 h; for CC50: read-out: LC50 (the source's name); method in brief: as §1
U-251 = assay: Cytotoxicity against human U251 cells after 48 hrs by SRB assay; settings: U-251, 48 h; for CC50: read-out: LC50 (the source's name)
Method in brief: (§2)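 NCI 60-cell screen. Cells grew 24 h (37 °C, 5% CO2) before compound was added. Compounds were in DMSO and diluted in medium with gentamicin, then tested at five levels (100, 10, 1.0, 0.1, 0.01 µM) with 48 h continuous exposure. Adherent cells were fixed with TCA (10% final) and stained with 0.4% SRB, absorbance read at 515 nm. A time-zero plate was included. LC50 is the concentration giving 50% loss of protein relative to time zero.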

Malme-3M = assay: Cytotoxicity against human MALME-3M cells after 48 hrs by SRB assay; method in brief: as §1
BT-549 = assay: Cytotoxicity against human BT549 cells after 48 hrs by SRB assay; settings: BT-549, 48 h; method in brief: as §1
ACHN = assay: Cytotoxicity against human ACHN cells after 48 hrs by SRB assay; settings: for CC50: read-out: LC50 (the source's name); method in brief: as §1
TK-10 = assay: Cytotoxicity against human TK10 cells after 48 hrs by SRB assay; settings: TK-10, 48 h; method in brief: as §2
MOLT-4 = assay: Cytotoxicity against human MOLT4 cells after 48 hrs by SRB assay; settings: MOLT-4, 48 h; method in brief: as §1
HL-60(TB) = assay: Cytotoxicity against human HL-60(TB) cells after 48 hrs by SRB assay; settings: HL-60, 48 h; for CC50: read-out: LC50 (the source's name); method in brief: as §1
MDA-MB-435 = assay: Cytotoxicity against human MDA-MB-435 cells after 48 hrs by SRB assay; settings: MDA-MB-435, 48 h; method in brief: as §1
SK-OV-3 = assay: Cytotoxicity against human SKOV3 cells after 48 hrs by SRB assay; settings: SK-OV-3, 48 h; method in brief: as §1
HCT-116 = assay: Cytotoxicity against human HCT116 cells after 48 hrs by SRB assay; settings: HCT-116, 48 h; method in brief: as §1
SNB-75 = assay: Cytotoxicity against human SNB75 cells after 48 hrs by SRB assay; settings: SNB-75, 48 h; method in brief: as §2
OVCAR-5 = assay: Cytotoxicity against human OVCAR5 cells after 48 hrs by SRB assay; settings: OVCAR-5, 48 h; method in brief: as §1
SK-MEL-5 = assay: Cytotoxicity against human SK-MEL-5 cells after 48 hrs by SRB assay; settings: SK-MEL-5, 48 h; method in brief: as §1
NCI-H23 = assay: Cytotoxicity against human NCI-H23 cells after 48 hrs by SRB assay; settings: NCI-H23, 48 h; for CC50: read-out: LC50 (the source's name); method in brief: as §1
PC-3 = assay: Cytotoxicity against human PC3 cells after 48 hrs by SRB assay; settings: PC-3, 48 h; method in brief: as §1
MDA-MB-468 = assay: Cytotoxicity against human MDA-MB-468 cells after 48 hrs by SRB assay; settings: MDA-MB-468, 48 h; method in brief: as §1
SF-539 = assay: Cytotoxicity against human SF539 cells after 48 hrs by SRB assay; settings: SF-539, 48 h; for CC50: read-out: LC50 (the source's name); method in brief: as §1
HCT-15 = assay: Cytotoxicity against human HCT15 cells after 48 hrs by SRB assay; settings: HCT-15, 48 h; method in brief: as §1
OVCAR-3 = assay: Cytotoxicity against human OVCAR3 cells after 48 hrs by SRB assay; settings: OVCAR-3, 48 h; method in brief: as §1
786-0 = assay: Cytotoxicity against human 786-0 cells after 48 hrs by SRB assay; settings: 786-0, 48 h; method in brief: as §1
SR = assay: Cytotoxicity against human SR cells after 48 hrs by SRB assay; method in brief: as §2
MDA-MB-231 = assay: Cytotoxicity against human MDA-MB-231 cells after 48 hrs by SRB assay; settings: MDA-MB-231, 48 h; method in brief: as §1
UO-31 = assay: Cytotoxicity against human UO31 cells after 48 hrs by SRB assay; settings: UO-31, 48 h; method in brief: as §2
MCF7 = assay: Cytotoxicity against human MCF7 cells after 48 hrs by SRB assay; settings: MCF7, 48 h; for CC50: read-out: LC50 (the source's name); method in brief: as §1
NCI/ADR-RES = assay: Cytotoxicity against human NCI/ADR-RES cells after 48 hrs by SRB assay; settings: for CC50: read-out: LC50 (the source's name); method in brief: as §1
M14 = assay: Cytotoxicity against human M14 cells after 48 hrs by SRB assay; settings: M14, 48 h; for CC50: read-out: LC50 (the source's name); method in brief: as §1
NCI-H460 = assay: Cytotoxicity against human NCI-H460 cells after 48 hrs by SRB assay; settings: NCI-H460, 48 h; method in brief: as §1

## O=CN1N=C(c2ccc(Nc3ccnc4cc(Cl)ccc34)cc2)CC1c1ccccc1 (stereo not drawn)
Hs-578T
  GI50: 3.77 µM
  LC50 (50% net cell kill): > 100 µM
CCRF-CEM
  GI50: 2.51 µM
  LC50 (concentration killing 50% of cells relative to time zero): > 100 µM
OVCAR-4
  GI50: 3.88 µM
  LC50: > 100 µM
Plasmodium falciparum
  inhibition at 20 µg/mL: 20.2%
DU-145
  GI50: 3.8 µM
  LC50 (concentration killing 50% of cells): > 100 µM
SF-295
  GI50: 2.41 µM
  LC50: > 100 µM
A498
  GI50: 1.3 µM
  CC50: > 100 µM
U-251
  GI50: 3.12 µM
  CC50: > 100 µM
Malme-3M
  GI50: 4.21 µM
  LC50: > 100 µM
BT-549
  GI50: 3.81 µM
  LC50 (50% net cell kill vs time zero): 53.8 µM
ACHN
  GI50: 4.21 µM
  CC50: > 100 µM
TK-10
  GI50: 9.51 µM
  LC50 (concentration giving 50% cell loss vs time zero): > 100 µM
MOLT-4
  GI50: 2.28 µM
  LC50: > 100 µM
HL-60(TB)
  GI50: 2.66 µM
  CC50: 72.5 µM
MDA-MB-435
  GI50: 1.59 µM
  LC50: > 100 µM
SK-OV-3
  GI50: 11.3 µM
  LC50 (concentration killing 50% of cells): > 100 µM
HCT-116
  GI50: 3.58 µM
  LC50: > 100 µM
SNB-75
  GI50: 5.03 µM
  LC50 (50% net cell kill): > 100 µM
OVCAR-5
  GI50: 19.8 µM
  LC50: > 100 µM
SK-MEL-5
  GI50: 1.38 µM
  LC50 (concentration killing 50% of cells present at time zero): 11.2 µM
NCI-H23
  GI50: 3.64 µM
  CC50: > 100 µM
PC-3
  GI50: 4.76 µM
  LC50: > 100 µM
MDA-MB-468
  GI50: 0.98 µM
  LC50: 10 µM
SF-539
  GI50: 4.57 µM
  CC50: 99.2 µM
HCT-15
  GI50: 2.54 µM
  LC50 (concentration killing 50% of cells relative to time zero): > 100 µM
OVCAR-3
  GI50: 2.78 µM
  LC50: 43.2 µM
786-0
  GI50: 3.36 µM
  LC50: 98.4 µM
SR
  GI50: 1.77 µM
  LC50: > 100 µM
MDA-MB-231
  GI50: 2.43 µM
  LC50 (concentration killing 50% of cells present at time zero): > 100 µM
UO-31
  GI50: 3.81 µM
  LC50: > 100 µM
MCF7
  GI50: 3.42 µM
  CC50: > 100 µM
NCI/ADR-RES
  GI50: 2.69 µM
  CC50: > 100 µM
M14
  GI50: 4.12 µM
  CC50: > 100 µM
NCI-H460
  GI50: 3.96 µM
  LC50: > 100 µM

## Cc1ccc(C2CC(c3ccc(Nc4ccnc5cc(Cl)ccc45)cc3)=NN2C=O)cc1 (stereo not drawn)
Hs-578T
  GI50: 5.64 µM
  LC50 (50% net cell kill): > 100 µM
CCRF-CEM
  GI50: 2.25 µM
  LC50 (concentration killing 50% of cells relative to time zero): > 100 µM
OVCAR-4
  GI50: 5.15 µM
  LC50: > 100 µM
Plasmodium falciparum
  inhibition at 20 µg/mL: 0%
DU-145
  GI50: > 100 µM
  LC50 (concentration killing 50% of cells): > 100 µM
SF-295
  GI50: 4 µM
  LC50: > 100 µM
A498
  CC50: > 100 µM
U-251
  GI50: > 100 µM
  CC50: > 100 µM
Malme-3M
  GI50: > 100 µM
  LC50: > 100 µM
BT-549
  GI50: 1.65 µM
  LC50 (50% net cell kill vs time zero): > 100 µM
ACHN
  GI50: 3.27 µM
  CC50: > 100 µM
TK-10
  GI50: > 100 µM
  LC50 (concentration giving 50% cell loss vs time zero): > 100 µM
MOLT-4
  GI50: 5.13 µM
  LC50: > 100 µM
HL-60(TB)
  GI50: 2.27 µM
  CC50: > 100 µM
MDA-MB-435
  GI50: 1.95 µM
  LC50: > 100 µM
SK-OV-3
  GI50: > 100 µM
  LC50 (concentration killing 50% of cells): > 100 µM
HCT-116
  GI50: 25.2 µM
  LC50: > 100 µM
SNB-75
  GI50: > 100 µM
  LC50 (50% net cell kill): > 100 µM
OVCAR-5
  GI50: > 100 µM
  LC50: > 100 µM
SK-MEL-5
  GI50: 1.74 µM
  LC50 (concentration killing 50% of cells present at time zero): > 100 µM
NCI-H23
  GI50: 6.93 µM
  CC50: > 100 µM
PC-3
  GI50: 4.61 µM
  LC50: > 100 µM
MDA-MB-468
  GI50: 1.51 µM
  LC50: > 100 µM
SF-539
  GI50: > 100 µM
  CC50: > 100 µM
HCT-15
  GI50: 2.78 µM
  LC50 (concentration killing 50% of cells relative to time zero): > 100 µM
OVCAR-3
  GI50: 6.82 µM
  LC50: > 100 µM
786-0
  GI50: 50.9 µM
  LC50: > 100 µM
SR
  GI50: 3.18 µM
  LC50: > 100 µM
MDA-MB-231
  GI50: 6.09 µM
  LC50 (concentration killing 50% of cells present at time zero): > 100 µM
UO-31
  GI50: 5.49 µM
  LC50: > 100 µM
MCF7
  GI50: 8.39 µM
  CC50: > 100 µM
NCI/ADR-RES
  GI50: 5.22 µM
  CC50: > 100 µM
M14
  GI50: 6.88 µM
  CC50: > 100 µM
NCI-H460
  GI50: > 100 µM
  LC50: > 100 µM

Reference: ChEMBL document CHEMBL2417469, “Synthesis of novel analogs of 2-pyrazoline obtained from [(7-chloroquinolin-4-yl)amino]chalcones and hydrazine as potential antitumor and antimalarial agents” (Eur J Med Chem, 2013)
